# Test results published in paper PMC3822768 (Bioorganic & medicinal chemistry, 2013).
# Key:
# Format in all cases: cell-based, Human
# cancer cell lines = test: MTT growth inhibition assay, summary over the cancer cell line panel; details: 48 h; for cytotoxicity against the cancer cell lines: MTT
# H460 cells [1] = test: Cell cycle analysis by propidium iodide staining and flow cytometry, H460; details: H460, 1.0, 2.5, 5.0 µM, 24 h
# Outline: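 After 24 h exposure to test compound at 1.0, 2.5 or 5.0 µM, H460 cells were washed in PBS and fixed overnight in 70% ice-cold ethanol at −20 °C. They were then stained in the dark for 30 min with 0.1% Triton X-100, 0.2 mg/mL RNase and 20 µg/mL propidium iodide. DNA content was measured by flow cytometry and histograms were modelled for phase distribution.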
# HL-60 cells = test: Hoechst 33258 staining; details: HL-60, 0.25-1.0 µM, 24 h
# Outline: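 HL-60 cells seeded at 1×10⁵ per well and incubated 24 h with test compound at 0.25, 0.5 and 1.0 µM. After phase-contrast imaging, nuclei stained with Hoechst 33258 (5 µg/mL, 10 min), washed twice with PBS and fixed in 4% PFA/PBS for 10 min at 25 °C. Apoptotic chromatin condensation or fragmentation assessed; fluorescence at ex 365/em 460 nm.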
# H460 cells [2] = test: Hoechst 33258 staining; details: H460, 1.0-5.0 µM, 24 h
# Outline: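 H460 cells plated at 5×10⁴ per well and exposed to test compound at 1.0, 2.5 and 5.0 µM for 24 h. Cells photographed under phase contrast, then stained with 5 µg/mL Hoechst 33258 for 10 min, washed twice in PBS and fixed in 4% PFA/PBS for 10 min at 25 °C. Nuclei scored for chromatin condensation or fragmentation; fluorescence read at ex 365/em 460 nm.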
# [3] = system: cyclin B1, CDK1, caspase 3 in HL-60 cells; test: Western blot of cyclin B1, CDK1 and caspase 3, HL-60; details: HL-60, 24 h
# Outline: (§1)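 Cells grown in RPMI-1640 with 10% FBS at 37 °C, 5% CO₂, then treated with test compound at graded concentrations for 24 h. Harvested cells lysed on ice for 30 min and spun at 12,000 g for 20 min. Protein quantified by Bradford, denatured in Tris-HCl pH 6.8/DTT/SDS loading buffer, run on 10% SDS-PAGE and transferred to nitrocellulose. Detection by chemiluminescence, with β-actin as loading control.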
# [4] = system: cyclin B1, CDK1, caspase 3 in H460 cells; test: Western blot of cyclin B1, CDK1 and caspase 3, H460; details: H460, 24 h
# Outline: as §1
structure (smiles),measurement,setting,value
"O=c1cc(-c2ccccc2)c2cc3c(cc2[nH]1)OCO3 [Compound 12a, 6,7-Methylenedioxy-4-phenylquinolin-2(1H)-one]",cytotoxicity against the cancer cell lines,cancer cell lines,poor cytotoxicity
"COc1ccc(-c2cc(=O)[nH]c3cc4c(cc23)OCO4)c(OC)c1 [Compound 12e, 6,7-Methylenedioxy-4-(2,4-dimethoxyphenyl)quinolin-2(1H)-one]",percentage of G2/M cells,H460 cells [1],increased
same,apoptotic morphology by Hoechst 33258 staining,HL-60 cells,typical apoptotic characteristics
same,apoptotic morphology by Hoechst 33258 staining,H460 cells [2],typical apoptotic characteristics
same,CDK1 protein expression level,[3],decreased in a concentration-dependent manner
same,caspase 3 cleavage (17 kDa),[3],induced caspase 3 cleavage
same,cyclin B1 protein expression,[3],transient increase followed by a decrease
same,CDK1 protein expression level,[4],increased in a concentration-dependent manner
same,caspase 3 cleavage (17 kDa),[4],induced caspase 3 cleavage
"COc1cc(-c2cc(=O)[nH]c3cc4c(cc23)OCO4)cc(OC)c1OC [Compound 12k, 6,7-Methylenedioxy-4-(3,4,5-trimethoxyphenyl)quinolin-2(1H)-one]",IC50,"cancer cell lines; Homo sapiens, read-out: IC50 range over cancer cell lines",0.93 to 7.6 µM
"O=c1cc(-c2ccccc2F)c2cc3c(cc2[nH]1)OCO3 [Compound 12l, 4-(2-Fluorophenyl)-6,7-methylenedioxyquinolin-2(1H)-one]",cytotoxicity against the cancer cell lines,cancer cell lines,weak cytotoxicity
"O=c1cc(-c2cccc(F)c2)c2cc3c(cc2[nH]1)OCO3 [Compound 12m, 4-(3-Fluorophenyl)-6,7-methylenedioxyquinolin-2(1H)-one]",cytotoxicity against the cancer cell lines,cancer cell lines,weak cytotoxicity
"O=c1cc(-c2ccc(F)cc2)c2cc3c(cc2[nH]1)OCO3 [Compound 12n, 4-(4-Fluorophenyl)-6,7-methylenedioxyquinolin-2(1H)-one]",cytotoxicity against the cancer cell lines,cancer cell lines,weak cytotoxicity
